# Results reported in ChEMBL document CHEMBL4270526, “A novel NAE/UAE dual inhibitor LP0040 blocks neddylation and ubiquitination leading to growth inhibition and apoptosis of cancer cells” (Eur J Med Chem, 2018).
# The source made the active and inactive calls. No cut-off for these calls is given here.
# Columns and labels:
# A549 = test: Antiproliferative activity against human A549 cells after 48 hrs by CCK8 assay; type: functional, cell-based; conditions: A549, 48 h
# Outline: (§1)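 Cells seeded at 6 × 10^3 cells/well and left 12 h at 37 °C, 5% CO2. Medium then replaced with serial compound dilutions, bortezomib as positive control. After 48 h, CCK-8 added for 4 h and absorbance read at 450 nm. Three repeats; IC50 from normalized nonlinear regression of inhibition curves.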
# AGS [1] = test: Antiproliferative activity against human AGS cells after 48 hrs by CCK8 assay; type: functional, cell-based; outline: as §1
# HCT-116 = test: Antiproliferative activity against human HCT116 cells after 48 hrs by CCK8 assay; type: functional, cell-based; conditions: HCT-116, 48 h; outline: as §1
# SK-OV-3 = test: Antiproliferative activity against human SKOV3 cells after 48 hrs by CCK8 assay; type: functional, cell-based; conditions: SK-OV-3, 48 h; outline: as §1
# [2] = Selectivity index, ratio of IC50 for HEK293T cells to IC50 for human AGS cells; type: toxicity; conditions: HEK293T cells versus AGS cells, read-out: Ratio IC50
# [3] = Selectivity index, ratio of IC50 for HUVEC to IC50 for human AGS cells; type: toxicity; conditions: HUVEC versus AGS cells, read-out: Ratio IC50
# [4] = target: T1, NEDD8 activating enzyme (Homo sapiens) (UniProt Q8TBC4+Q13564); test: Inhibition of NAE in human AGS cells assessed as reduction in Uba3-NEDD8 conjugation level after 24 hrs by Western blot analysis; type: cell-based
# Outline: (§2)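 AGS cells given 2, 4, 6, 8 or 10 μM compound or 0.1% DMSO for 24 h, washed in ice-cold PBS and lysed in RIPA on ice. Equal protein loads run by SDS-PAGE: non-reducing for NEDD8/SUMO/Ub conjugates, reducing for p27, NRF2, CDT1 and cleaved caspase-3. Blotted to PVDF with primary antibody overnight at 4 °C and HRP secondary, ECL detection, densitometry. Three repeats.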
# [5] = target: T1, NEDD8 activating enzyme (Homo sapiens); test: Inhibition of NAE in human AGS cells assessed as reduction in Ubc12-NEDD8 conjugation level after 24 hrs by Western blot analysis; type: cell-based; outline: as §2
# [6] = target: T1, NEDD8 activating enzyme (Homo sapiens); test: Inhibition of NAE-mediated CRL neddylation in human AGS cells assessed as increase in CDT1 level up to 10 uM after 24 hrs by Western blot analysis; type: cell-based; outline: as §2
# [7] = target: SUMO-activating enzyme (Homo sapiens) (UniProt Q9UBE0+Q9UBT2); test: Inhibition of SAE in human AGS cells assessed as reduction in […]-SUMO conjugation level at 2 to 10 uM after 24 hrs by Western blot analysis; type: cell-based; outline: as §2
# AGS [8] = test: Inhibition of UAE in human AGS cells assessed as reduction in Ubc10-Ub conjugation level at 2 to 10 uM after 24 hrs by Western blot analysis; type: cell-based
# Outline: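 AGS cells (Ham's F12/10% FBS) exposed to 2, 4, 6, 8 or 10 µM compound, or 0.1% DMSO, for 24 h. RIPA lysates of equal protein run on non-reducing SDS-PAGE. Western blot for Ubc10-Ub or USE1-Ub, with densitometry. Three repeats.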
# [9] = target: Serine/threonine-protein kinase B-raf (Homo sapiens) (UniProt P15056); test: Inhibition of B-raf (unknown origin) at 30 uM relative to control
# Chain of Serine/threonine-protein kinase B-raf (Homo sapiens) (P15056 whole entry): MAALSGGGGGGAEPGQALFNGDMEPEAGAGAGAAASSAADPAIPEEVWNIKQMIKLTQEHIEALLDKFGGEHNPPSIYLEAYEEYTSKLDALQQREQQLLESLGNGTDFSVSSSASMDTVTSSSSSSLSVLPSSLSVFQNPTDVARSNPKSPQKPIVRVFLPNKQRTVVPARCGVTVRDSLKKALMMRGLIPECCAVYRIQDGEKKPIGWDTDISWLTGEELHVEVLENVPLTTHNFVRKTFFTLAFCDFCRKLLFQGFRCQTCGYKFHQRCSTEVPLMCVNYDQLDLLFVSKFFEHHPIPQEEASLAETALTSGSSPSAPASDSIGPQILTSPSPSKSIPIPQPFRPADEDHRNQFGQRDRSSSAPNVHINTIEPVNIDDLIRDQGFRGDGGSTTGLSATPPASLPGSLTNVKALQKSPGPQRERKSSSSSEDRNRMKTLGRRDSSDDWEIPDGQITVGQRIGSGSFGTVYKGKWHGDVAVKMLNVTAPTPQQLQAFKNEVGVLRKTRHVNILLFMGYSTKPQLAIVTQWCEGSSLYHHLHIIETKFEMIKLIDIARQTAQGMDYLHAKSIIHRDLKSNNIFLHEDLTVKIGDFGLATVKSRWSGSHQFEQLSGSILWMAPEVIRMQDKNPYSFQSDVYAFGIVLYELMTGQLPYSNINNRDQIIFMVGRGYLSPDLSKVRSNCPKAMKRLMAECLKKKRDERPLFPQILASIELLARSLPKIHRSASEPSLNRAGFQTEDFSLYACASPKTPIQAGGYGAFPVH
# [10] = target: Cyclin-dependent kinase 1 (Homo sapiens) (UniProt P06493); test: Inhibition of CDK1 (unknown origin) at 30 uM relative to control
# Chain of Cyclin-dependent kinase 1 (Homo sapiens) (P06493 whole entry, looked up): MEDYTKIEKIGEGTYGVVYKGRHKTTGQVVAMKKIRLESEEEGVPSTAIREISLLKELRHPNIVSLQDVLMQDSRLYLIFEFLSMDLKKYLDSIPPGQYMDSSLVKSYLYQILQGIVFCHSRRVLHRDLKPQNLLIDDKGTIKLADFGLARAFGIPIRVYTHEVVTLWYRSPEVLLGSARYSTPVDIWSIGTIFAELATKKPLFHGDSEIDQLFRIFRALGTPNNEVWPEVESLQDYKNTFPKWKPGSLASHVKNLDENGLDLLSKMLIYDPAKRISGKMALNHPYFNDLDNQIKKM
# [11] = target: Cyclin-dependent kinase 2/cyclin E1 (Homo sapiens) (UniProt P24864+P24941); test: Inhibition of CDK2/cyclin E (unknown origin) at 30 uM relative to control; type: protein-complex assay
# [12] = target: Serine/threonine-protein kinase Chk1 (Homo sapiens) (UniProt O14757); test: Inhibition of CHK1 (unknown origin) at 30 uM relative to control
# Chain of Serine/threonine-protein kinase Chk1 (Homo sapiens) (O14757 whole entry): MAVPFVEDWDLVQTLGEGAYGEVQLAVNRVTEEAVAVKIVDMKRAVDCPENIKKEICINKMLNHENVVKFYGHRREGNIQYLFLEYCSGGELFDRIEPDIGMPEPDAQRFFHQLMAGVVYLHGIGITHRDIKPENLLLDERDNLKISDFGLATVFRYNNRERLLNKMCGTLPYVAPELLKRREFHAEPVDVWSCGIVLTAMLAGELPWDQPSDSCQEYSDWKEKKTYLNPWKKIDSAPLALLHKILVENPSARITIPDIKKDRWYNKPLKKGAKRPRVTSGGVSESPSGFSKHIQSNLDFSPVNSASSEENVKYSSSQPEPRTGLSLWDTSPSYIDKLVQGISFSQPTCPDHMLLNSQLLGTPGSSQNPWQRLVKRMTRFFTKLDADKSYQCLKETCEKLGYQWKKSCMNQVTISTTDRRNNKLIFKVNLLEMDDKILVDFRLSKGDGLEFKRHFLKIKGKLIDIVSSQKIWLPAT
# [13] = target: Tyrosine-protein kinase Lck (Homo sapiens) (UniProt P06239); test: Inhibition of LCK (unknown origin) at 30 uM relative to control
# Chain of Tyrosine-protein kinase Lck (Homo sapiens) (P06239 2-509 limits assumed): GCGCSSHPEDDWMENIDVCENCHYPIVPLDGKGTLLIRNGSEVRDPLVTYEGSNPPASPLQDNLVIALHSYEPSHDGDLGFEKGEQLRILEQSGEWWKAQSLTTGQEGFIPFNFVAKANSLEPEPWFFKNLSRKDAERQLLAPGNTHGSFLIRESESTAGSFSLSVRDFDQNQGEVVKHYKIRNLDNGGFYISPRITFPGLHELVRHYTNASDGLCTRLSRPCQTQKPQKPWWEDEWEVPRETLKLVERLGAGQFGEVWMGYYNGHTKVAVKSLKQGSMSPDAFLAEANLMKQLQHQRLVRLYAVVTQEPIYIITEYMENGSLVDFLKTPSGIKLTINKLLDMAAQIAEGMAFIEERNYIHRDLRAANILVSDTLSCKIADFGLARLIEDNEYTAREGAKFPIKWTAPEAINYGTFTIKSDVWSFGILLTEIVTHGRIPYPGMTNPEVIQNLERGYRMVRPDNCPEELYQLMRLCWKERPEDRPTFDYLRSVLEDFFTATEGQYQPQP
# [14] = target: Serine/threonine-protein kinase PLK1 (Homo sapiens) (UniProt P53350); test: Inhibition of PLK (unknown origin) at 30 uM relative to control
# Chain of Serine/threonine-protein kinase PLK1 (Homo sapiens) (P53350 whole entry): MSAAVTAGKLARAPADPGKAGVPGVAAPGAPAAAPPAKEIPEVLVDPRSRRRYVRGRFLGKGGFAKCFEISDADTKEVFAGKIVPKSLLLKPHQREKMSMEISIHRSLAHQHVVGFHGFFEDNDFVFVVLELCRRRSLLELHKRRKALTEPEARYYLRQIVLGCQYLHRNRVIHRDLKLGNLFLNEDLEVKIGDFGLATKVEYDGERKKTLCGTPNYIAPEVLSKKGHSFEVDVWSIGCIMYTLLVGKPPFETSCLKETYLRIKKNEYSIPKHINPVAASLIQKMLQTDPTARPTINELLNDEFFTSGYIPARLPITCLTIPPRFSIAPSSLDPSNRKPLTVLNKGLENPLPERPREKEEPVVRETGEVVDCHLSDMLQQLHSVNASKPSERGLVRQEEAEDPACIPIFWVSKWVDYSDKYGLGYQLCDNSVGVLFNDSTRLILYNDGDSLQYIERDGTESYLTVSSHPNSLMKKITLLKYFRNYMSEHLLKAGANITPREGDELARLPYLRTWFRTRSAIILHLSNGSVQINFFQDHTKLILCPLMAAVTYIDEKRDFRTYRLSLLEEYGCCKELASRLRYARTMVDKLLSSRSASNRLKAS
# [15] = target: RAC-alpha serine/threonine-protein kinase (Homo sapiens) (UniProt P31749); test: Inhibition of AKT (unknown origin) at 30 uM relative to control
# Chain of RAC-alpha serine/threonine-protein kinase (Homo sapiens) (P31749 whole entry): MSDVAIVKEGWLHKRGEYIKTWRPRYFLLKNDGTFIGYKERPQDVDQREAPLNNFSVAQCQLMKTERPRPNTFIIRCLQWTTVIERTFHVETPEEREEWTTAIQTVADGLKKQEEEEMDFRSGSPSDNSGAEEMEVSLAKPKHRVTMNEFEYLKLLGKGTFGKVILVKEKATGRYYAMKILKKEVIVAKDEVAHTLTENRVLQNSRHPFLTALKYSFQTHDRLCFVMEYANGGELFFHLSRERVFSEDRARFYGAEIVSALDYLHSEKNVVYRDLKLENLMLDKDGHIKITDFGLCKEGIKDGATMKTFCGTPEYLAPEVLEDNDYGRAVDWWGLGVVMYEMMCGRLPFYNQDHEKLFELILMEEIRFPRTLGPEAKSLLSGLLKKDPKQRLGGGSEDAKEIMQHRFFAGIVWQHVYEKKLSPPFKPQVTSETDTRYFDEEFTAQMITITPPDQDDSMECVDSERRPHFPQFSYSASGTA
# [16] = target: Inhibitor of nuclear factor kappa-B kinase subunit beta (Homo sapiens) (UniProt O14920); test: Inhibition of IKKB (unknown origin) at 30 uM relative to control
# Chain of Inhibitor of nuclear factor kappa-B kinase subunit beta (Homo sapiens) (O14920 whole entry): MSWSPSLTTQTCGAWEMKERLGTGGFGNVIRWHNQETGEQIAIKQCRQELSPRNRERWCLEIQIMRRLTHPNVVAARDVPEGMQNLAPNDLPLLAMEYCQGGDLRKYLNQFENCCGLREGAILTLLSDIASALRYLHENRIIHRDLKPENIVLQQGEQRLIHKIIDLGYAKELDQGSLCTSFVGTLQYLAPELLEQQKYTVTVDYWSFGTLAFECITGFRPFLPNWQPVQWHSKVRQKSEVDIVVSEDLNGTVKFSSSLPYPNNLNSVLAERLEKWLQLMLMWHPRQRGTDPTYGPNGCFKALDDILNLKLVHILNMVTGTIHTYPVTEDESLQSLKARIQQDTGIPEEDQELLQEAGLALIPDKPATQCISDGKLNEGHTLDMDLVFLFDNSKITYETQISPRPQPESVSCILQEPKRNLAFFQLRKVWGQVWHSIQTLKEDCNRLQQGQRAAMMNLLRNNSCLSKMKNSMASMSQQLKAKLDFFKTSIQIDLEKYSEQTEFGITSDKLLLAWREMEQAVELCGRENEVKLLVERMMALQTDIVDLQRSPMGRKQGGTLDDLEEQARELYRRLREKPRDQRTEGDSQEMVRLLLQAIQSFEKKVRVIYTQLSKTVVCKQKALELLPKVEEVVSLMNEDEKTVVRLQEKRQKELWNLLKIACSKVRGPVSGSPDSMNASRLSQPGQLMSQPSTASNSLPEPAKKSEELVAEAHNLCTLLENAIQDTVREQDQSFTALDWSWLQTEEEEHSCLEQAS
# Homo sapiens = species on record: Homo sapiens; test: Inhibition of UAE (unknown origin) assessed as reduction in Ubc10-Ub conjugation level up to 10 uM pretreated for 10 mins followed by Mg2+ and ATP addition measured after 60 mins by Western blot analysis
# Outline: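 Cell-free assay with UAE 2.5 µM, Ub 250 µM and E2 Ubc10 50 µM (stock concentrations) plus inhibitor, preincubated 10 min at 37 °C. Reaction started with 10 mM Mg2+/ATP (stock), run 60 min at 37 °C, quenched with EDTA. Non-reducing 15% SDS-PAGE, Ubc10-Ub thioester detected by western blot. No-ATP negative control.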
# AGS [17] = test: Induction of apoptosis in human AGS cells assessed as early apoptotic cells at 4 uM after 36 hrs by Annexin-V-FITC/propidium iodide staining based flow cytometry (reference value: 4.44%); type: functional
# AGS [18] = test: Induction of apoptosis in human AGS cells assessed as late apoptotic cells at 4 uM after 36 hrs by Annexin-V-FITC/propidium iodide staining based flow cytometry (reference value: 1.71%); type: functional
# AGS [19] = test: Induction of apoptosis in human AGS cells assessed as necrotic cells at 4 uM after 36 hrs by Annexin-V-FITC/propidium iodide staining based flow cytometry (reference value: 1.01%); type: functional
# AGS [20] = test: Induction of apoptosis in human AGS cells assessed as early apoptotic cells at 6 uM after 36 hrs by Annexin-V-FITC/propidium iodide staining based flow cytometry (reference value: 4.44%); type: functional
# AGS [21] = test: Induction of apoptosis in human AGS cells assessed as live cells at 10 uM after 36 hrs by Annexin-V-FITC/propidium iodide staining based flow cytometry (reference value: 92.84%); type: functional
# AGS [22] = test: Cell cycle arrest in human AGS cells assessed as accumulation at sub-G1 phase at 4 uM after 24 hrs by propidium iodide staining based flow cytometry; type: functional
# Outline: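 AGS cells seeded at 1 × 10^5/well and attached 24 h at 37 °C, 5% CO2. Exposed to 4 μM compound for varying times, then fixed in 70% ethanol at −20 °C overnight. Stained with PI/RNase buffer 15–20 min in the dark; 20000 cells per sample read by flow cytometry (488 nm excitation, FL-3 630 nm). Three repeats.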
# AGS [23] = test: Synergistic antiproliferative activity against human AGS cells assessed as combination index constant at 1.5 uM after 48 hrs in presence of 10 nM BTZ by CCK8 assay; type: functional
# Outline: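 AGS cells at 6×10^3/well attached for 12 h, then exposed for 48 h to compound, bortezomib, or both at set concentrations. CCK-8 added for 4 h, then OD read at 450 nm. Inhibition rates E used for q = E(combo)/(E1+E2−E1×E2). Triplicate experiments.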
smiles,measurement,setting,value
O=c1cc(-c2ccc(-c3ccccc3)cc2)c2ccc(N3CCC(NCCc4ccccc4)CC3)cc2o1,IC50,A549,2140 nM
same,IC50,AGS [1],760 nM
same,IC50,HCT-116,1330 nM
same,IC50,SK-OV-3,3290 nM
same,selectivity ratio,[2],14 to 18
same,selectivity ratio,[3],14 to 18
same,inhibition,[4],Dose-dependent effect
same,inhibition,[5],Dose-dependent effect
same,inhibition,[6],Active
same,inhibition,[7],inactive
same,inhibition,AGS [8],Active
same,inhibition,[9],1.75%
same,inhibition,[10],-1.18%
same,inhibition,[11],4.57%
same,inhibition,[12],1.01%
same,inhibition,[13],-2.51%
same,inhibition,[14],5.58%
same,inhibition,[15],9.87%
same,inhibition,[16],1.07%
same,inhibition,Homo sapiens,Active
same,Activity,AGS [17],7.77%
same,Activity,AGS [18],10.51%
same,Activity,AGS [19],1.03%
same,Activity,AGS [20],45.91%
same,Activity,AGS [21],7.4%
same,Activity,AGS [22],Active
same,CI,AGS [23],1.35
